Results as given in ChEMBL document CHEMBL1147854, “Synthesis and biological properties of 4-(3H)-quinazolone derivatives” (2007).
Activity calls are given as the source filed them. The rule behind the calls is not given here.

Legend:
[1] = system: Aspergillus flavus; experiment: Antifungal activity against Aspergillus flavus at 10 ug/ml by agar plate method; assay type: functional
Method in brief: (§1)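 1 ml of test compound in DMSO (diluted to required level, filtered if turbid) mixed into 20–25 ml molten potato dextrose agar. After setting, plates were inoculated with fungal isolate and kept at 27 °C for seven days. Percent inhibition of fungal zone then recorded. Amphotericin control (7.5 mg/ml).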

[2] = system: Aspergillus flavus; experiment: Antifungal activity against Aspergillus flavus at 20 ug/ml by agar plate method; assay type: functional; method in brief: as §1
[3] = system: Aspergillus flavus; experiment: Antifungal activity against Aspergillus flavus at 50 ug/ml by agar plate method; assay type: functional; method in brief: as §1
[4] = system: Aspergillus flavus; experiment: Antifungal activity against Aspergillus flavus at 100 ug/ml by agar plate method; assay type: functional; method in brief: as §1
[5] = system: Aspergillus niger; experiment: Antifungal activity against Aspergillus niger at 10 ug/ml by agar plate method; assay type: functional; method in brief: as §1
[6] = system: Aspergillus niger; experiment: Antifungal activity against Aspergillus niger at 20 ug/ml by agar plate method; assay type: functional; method in brief: as §1
[7] = system: Aspergillus niger; experiment: Antifungal activity against Aspergillus niger at 50 ug/ml by agar plate method; assay type: functional; method in brief: as §1
[8] = system: Aspergillus niger; experiment: Antifungal activity against Aspergillus niger at 100 ug/ml by agar plate method; assay type: functional; method in brief: as §1
[9] = system: Pseudomonas aeruginosa; experiment: Antibacterial activity against Pseudomonas aeruginosa at 10 ug/ml after 24 hrs by disk diffusion method; assay type: functional; conditions: read-out: IZ
Method in brief: (§2)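 Disk diffusion on filter-paper discs impregnated with DMSO solutions of test compound; filtered if turbid. Inhibition zones around dried discs measured after 24 h. Triplicate samples. Tetracycline control (20 mg/ml).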

[10] = system: Staphylococcus aureus; experiment: Antibacterial activity against Staphylococcus aureus at 10 ug/ml after 24 hrs by disk diffusion method; assay type: functional; conditions: read-out: IZ; method in brief: as §2
[11] = system: Klebsiella pneumoniae; experiment: Antibacterial activity against Klebsiella pneumoniae at 10 ug/ml after 24 hrs by disk diffusion method; assay type: functional; conditions: read-out: IZ; method in brief: as §2
[12] = system: MCF7; experiment: Cytotoxicity against human MCF7 cells by MTT assay; assay type: functional, cell-based
Method in brief: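 MCF-7 cells were kept at 37 °C, 5% CO2 in MEM with 10% FBS, then moved for four days to phenol red-free DMEM with 10% charcoal-stripped serum before testing. Cells were seeded at 1 × 10^4/well and exposed to compounds for 24, 48 and 72 h. MTT was added for 5 h at 37 °C, followed by DMSO solubilisation. Doxorubicin standard.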

Row | SMILES | inhibition at 10 µg/mL [1] | inhibition at 20 µg/mL [2] | inhibition at 50 µg/mL [3] | inhibition at 100 µg/mL [4] | inhibition at 10 µg/mL [5] | inhibition at 20 µg/mL [6] | inhibition at 50 µg/mL [7] | inhibition at 100 µg/mL [8] | zone of inhibition at 10 µg/mL [9] | zone of inhibition at 10 µg/mL [10] | zone of inhibition at 10 µg/mL [11] | Activity [12]
1 | O=c1c2ccccc2nc(-c2ccccc2)n1Nc1nc(-c2ccccc2)nc2ccccc12 | 76.7% | 83.3% | 93.3% | 96.7% | 30% | 40% | 60% | 75% | 10 mm | 6 mm | > 14 mm | inactive
2 | O=C1c2ccccc2C(=O)N1Cc1nc2ccccc2c(=O)n1Nc1nc(-c2ccccc2)nc2ccccc12 | 83.3% | 86.7% | 86.7% | 96.7% | 25% | 70% | 75% | 85% | > 14 mm | 6 mm | > 14 mm | inactive
3 | O=C(NCc1nc2ccccc2c(=O)n1Nc1nc(-c2ccccc2)nc2ccccc12)c1ccccc1 | 60% | 66.6% | 76.7% | 86.7% | 50% | 60% | 75% | 90% | 10 mm | 10 mm | 10 mm | Active
4 | O=c1c2ccccc2nc(/C=C\c2ccccc2)n1Nc1nc(-c2ccccc2)nc2ccccc12 | 53.3% | 80% | 86.7% | 96.7% | 60% | 70% | 90% | 95% | 10 mm | > 14 mm | 6 mm | Active
